{
  "source": "paper PMC7797077",
  "about": "(Nucleic Acids Research, 2020)",
  "key": {"[1]": {"test_system": "histone Kbz in HEK 293T, HeLa, HCT116 and HepG2 cells", "assay": "Western blot of core histone Kbz levels after NaBz treatment", "type": "cell-based, human", "conditions": "24-h treatment with NaBz at various concentrations"}, "[2]": {"test_system": "histone Kbz and Kac in mouse intestinal epithelial cells", "assay": "NaBz water feeding in mice, western blot of histone Kbz and Kac", "type": "in vivo, C57BL/6N mice", "conditions": "ten days of NaBz water feeding at 10, 20 and 50 mM", "outline": "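SPF-housed mice drank NaBz water for 10 days. Intestinal tissue was shaken at 200 rpm, 37°C, 20 min in HBSS (no Ca²⁺/Mg²⁺) with 10 mM HEPES, 5 mM EDTA, 1 mM DTT and 3% FBS. Released epithelial cells were pelleted at 1500 rpm, 4°C. Total histones were kit-extracted and BCA-quantified, then run on SDS-PAGE and PVDF. Primary antibodies overnight at 4°C; HRP secondary 1:5,000; ECL. Histone H4 served as loading control; duplicate mice.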"}, "[3]": {"test_system": "nuclear Kbz in HEK 293T and HCT116 cells", "assay": "Immunofluorescence staining of Kbz after NaBz treatment", "type": "cell-based, human", "conditions": "10 mM NaBz, 24 h", "outline": "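Cells were fixed in 4% formaldehyde for 20 min at RT, permeabilized on ice with 0.5% Triton X-100 for 10 min, and blocked in 3% BSA for 1 h. Anti-pan Kbz (1:500) was applied overnight at 4°C, then Alexa Fluor 594 anti-mouse (1:1000) for 1 h. Mounted with DAPI; confocal imaging.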"}, "[4]": {"biological_target": "AF9 YEATS domain (2-138) (human) (UniProt P42568)", "assay": "ITC"}, "[5]": {"biological_target": "YEATS2 YEATS domain (201-332) S230F (human) (UniProt Q9ULM3)", "sequence (Q9ULM3 201-332 S230F)": "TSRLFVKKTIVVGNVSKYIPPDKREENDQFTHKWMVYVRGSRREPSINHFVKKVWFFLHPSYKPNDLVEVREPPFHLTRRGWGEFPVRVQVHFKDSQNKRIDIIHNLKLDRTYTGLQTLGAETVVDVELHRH", "assay": "ITC"}, "[6]": {"biological_target": "YEATS2 YEATS domain (201-332) (human) (UniProt Q9ULM3)", "sequence (Q9ULM3 201-332)": "as the sequence (Q9ULM3 201-332 S230F) above, with F30S counted along it", "assay": "ITC"}, "[7]": {"biological_target": "T1, AF9 YEATS domain (2-138) F28S (human, UniProt P42568 2-138, F28S)", "T1 sequence (looked up)": "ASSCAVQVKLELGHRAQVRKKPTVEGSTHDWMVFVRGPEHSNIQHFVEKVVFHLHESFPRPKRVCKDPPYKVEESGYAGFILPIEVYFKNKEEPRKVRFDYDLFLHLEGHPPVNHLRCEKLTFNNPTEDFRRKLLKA", "assay": "ITC"}},
  "note": "Where no end group is shown, it is not given here. The star is where a group is joined. Bz = O=C(c1ccccc1)*",
  "data": [
    {"molecule": "O=C([O-])c1ccccc1.[Na+]", "note": "[NaBz, Sodium benzoate]", "values": [
      {"measurement": "signals of histone Kbz (pan Kbz western blot)", "setting": "[1]", "result": "upregulated in a dose-dependent manner"},
      {"measurement": "pan Kac level of histone in mouse intestinal epithelial cells", "setting": "[2]", "result": "not stimulated"},
      {"measurement": "histone Kbz signal in mouse intestinal epithelial cells", "setting": "[2]; two mice per concentration", "result": "clearly boosted"},
      {"measurement": "nuclear Kbz signals (immunofluorescence)", "setting": "[3]", "result": "lightened up"}
    ]},
    {"molecule": "histone H3_(2-16)K9bz peptide (from UniProt P68431 3-17)", "values": [
      {"measurement": "Kd", "setting": "[4]", "result": 5.97, "unit": "µM"}
    ]},
    {"molecule": "histone H3_(15-39)K27bz peptide (from UniProt P68431 16-40)", "values": [
      {"measurement": "dH", "setting": "[5]", "result": -6.8, "unit": "kcal/mol"},
      {"measurement": "Kd", "setting": "[6]", "result": 21.6, "unit": "µM"}
    ]},
    {"molecule": "RTKQTARK(Bz)STGGKAP (peptide, UniProt P68431 3-17, looked up)", "note": "[histone H3_(2-16)K9bz peptide]", "values": [
      {"measurement": "fold binding enhancement over WT AF9 YEATS", "setting": "[7]", "result": "~1.6", "unit": "fold"}
    ]}
  ]
}
